This passage reports EC50 and selectivity ratio results from ChEMBL document CHEMBL1944638, “Quinol derivatives as potential trypanocidal agents” (Bioorg Med Chem, 2012).

In one data set the test system is Trypanosoma brucei. As to the kind of experiment: Antitrypanosomal activity against blood stream form of Trypanosoma brucei after 69 hrs by resazurin-based fluorescence assay. The class given is functional, organism-based. The procedure, abridged: (§1)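 96-well HTS whole-cell assay against bloodstream-form T. brucei and human MRC5 cells. EC50 values are the arithmetic mean of independent determinations, with SD and number of repeats. Species selectivity is EC50 (MRC5)/EC50 (T. brucei).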

The subject of the next data set is MRC5. Description: Cytotoxicity against human MRC5 cells after 3 days by resazurin-based fluorescence assay. The class given is cell-based. Conditions: MRC5, 72 h. In short, it runs like this: as §1
Background: Alamar Blue is a resazurin reagent that responds to reducing activity.

The nature of data set [1]: Selectivity ratio of EC50 for human MRC5 cells to EC50 for blood stream form of Trypanosoma brucei. The class given is ADME, cell-based. The note with it: read-out: Ratio EC50. In short, it runs like this:
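Ratio of EC50 in human MRC5 cells over EC50 in bloodstream-form T. brucei, both from 96-well HTS whole-cell assays. Each EC50 is the arithmetic mean of independent determinations, reported with SD and number of repeats.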

The term EC50 denotes the concentration at which the effect is half-maximal. The low end stands for a more potent agent, the high end for a less potent agent. For the compound `O=C1C=CC(O)(c2ccccc2)C=C1`, the results for the EC50 in the data set with Trypanosoma brucei and with MRC5 were 750 nM and 1700 nM, respectively. For the same compound, the selectivity ratio in data set [1] is 2.
In the case of `O=C1C=CC(O)(c2nc3ccccc3s2)C(Cl)=C1` (configuration not stated), in data set [1], the selectivity ratio turned out to be 1.
Turning to `O=C1C=CC(O)(c2nc3ccccc3s2)C=C1`, the EC50 is 77 nM with Trypanosoma brucei and 180 nM in the data set with MRC5. Moreover, in data set [1], the selectivity ratio turned out to be 2.
As to `O=C1C=CC(O)(c2cc3ccccc3n2S(=O)(=O)c2ccccc2)C=C1`, the EC50 worked out at 53 nM in the data set on Trypanosoma brucei and 110 nM in the data set with MRC5. Besides, in data set [1], the selectivity ratio came out at 2.
Consider `COc1ccc(-n2cc(C3(O)C=CC(=O)C=C3)nn2)cc1`, for which the EC50 with Trypanosoma brucei stood at 130 nM; in the data set with MRC5, 310 nM. Moreover, the selectivity ratio in data set [1] stood at 2.
On to `Nc1nc(N)nc(NCCCOC(=O)CCc2ccc(S(=O)(=O)n3c(C4(O)C=CC(=O)C=C4)cc4ccccc43)cc2)n1`, for which, in data set [1], the selectivity ratio amounted to 2.7.
On to `C#CC1(O)C=CC(=O)C=C1`, for which the selectivity ratio in data set [1] turned out to be 1.
Regarding `O=C1C=CC(O)(C#Cc2ccc(CC(=O)Nc3ccccc3)cc2)C=C1`, the selectivity ratio in data set [1] was 0.3.
On to `COc1ccc(Cn2cc(C3(O)C=CC(=O)C=C3)nn2)cc1`, for which the selectivity ratio in data set [1] was determined as 3.
Still for that read-out and setting: the result for `O=C1C=CC(O)(c2cn(-c3ccc4ncsc4c3)nn2)C=C1` reads 3.
On to `CC(=O)OC[C@H]1O[C@@H](n2cc(C3(O)C=CC(=O)C=C3)nn2)[C@H](OC(C)=O)[C@@H](OC(C)=O)[C@H]1OC(C)=O`, for which, in data set [1], the selectivity ratio was more than 5.
In the case of `O=C1C=CC(O)(c2cn(CCC(=O)Nc3ccccc3)nn2)C=C1`, the selectivity ratio in data set [1] was found to be 7.
In the case of `O=C1C=CC(O)(c2cc3ccccc3n2S(=O)(=O)c2ccc(CCCO)cc2)C=C1`, the selectivity ratio in data set [1] was determined as 2.
Consider `O=C1C=CC(O)(c2cc3ccccc3n2S(=O)(=O)c2ccc(CCC(=O)N3CCOCC3)cc2)C=C1`, for which the selectivity ratio in data set [1] is 2.
Turning to `CN1CCN(C(=O)CCc2ccc(S(=O)(=O)n3c(C4(O)C=CC(=O)C=C4)cc4ccccc43)cc2)CC1`, in data set [1], the selectivity ratio is 3.
On to `O=C1C=CC(O)(c2cc3ccccc3n2S(=O)(=O)c2ccc(CCCN3CCOCC3)cc2)C=C1`, for which the selectivity ratio in data set [1] was determined as 3.
The same measure, in the same setting: the result for `CN1CCN(CCCc2ccc(S(=O)(=O)n3c(C4(O)C=CC(=O)C=C4)cc4ccccc43)cc2)CC1` reads 3.
In the data set with MRC5, `N=C(N)c1ccc(-n2cc(C3(O)C=CC(=O)C=C3)nn2)cc1` registered an EC50 of more than 50000 nM. The selectivity ratio in data set [1] was more than 5.
The corresponding values for `Nc1nc(N)nc(-n2cc(C3(O)C=CC(=O)C=C3)nn2)n1` are more than 50000 nM and more than 8.
In the case of `Nc1nc(N)nc(NCCCNC(=O)CCc2ccc(S(=O)(=O)n3c(C4(O)C=CC(=O)C=C4)cc4ccccc43)cc2)n1`, in data set [1], the selectivity ratio was determined as 5.6.
Consider `CC(=O)NCCc1ccc(S(=O)(=O)n2c(C3(O)C=CC(=O)C=C3)cc3ccccc32)cc1`, for which the selectivity ratio in data set [1] worked out at 3.
For the compound `COC(=O)CCc1ccc(S(=O)(=O)n2c(C3(O)C=CC(=O)C=C3)cc3ccccc32)cc1`, the selectivity ratio in data set [1] came out at 2.
On the same count and under the same terms, the result for `CS(=O)(=O)c1ccc(S(=O)(=O)n2c(C3(O)C=CC(=O)C=C3)cc3ccccc32)cc1` reads 2; that for `O=C1C=CC(O)(c2cc3ccccc3n2S(=O)(=O)c2ccc(CCC(=O)O)cc2)C=C1`, 4.5; that for `CCOC(=O)Nc1ccc(S(=O)(=O)n2c(C3(O)C=CC(=O)C=C3)cc3ccccc32)cc1`, 2.
As for `O=C1C=CC(O)(c2cc3cnccc3n2S(=O)(=O)c2ccccc2)C=C1`, the selectivity ratio in data set [1] amounted to 2.
Regarding `Cc1ccc(S(=O)(=O)n2c(C3(O)C=CC(=O)C=C3)cc3ccncc32)cc1`, the selectivity ratio in data set [1] worked out at 2.
`O=C1C=CC(O)(c2cc3ccc(F)cc3n2S(=O)(=O)c2ccccc2)C=C1`: the figures for the EC50 in the data set on Trypanosoma brucei and in the data set on MRC5 were 100 nM and 170 nM, respectively. In data set [1], the selectivity ratio is 2.
In the case of `Oc1ccc(-c2nc3ccccc3s2)cc1`, the EC50 in the data set with Trypanosoma brucei and in the data set on MRC5 was more than 50000 nM each time.
